Test results as given in ChEMBL document CHEMBL1149790, “Synthesis of some novel thiourea derivatives obtained from 5-[(4-aminophenoxy)methyl]-4-alkyl/aryl-2,4-dihydro-3H-1,2,4-triazole-3-thiones and evaluation as antiviral/anti-HIV and anti-tuberculosis agents” (Eur J Med Chem, 2008).
In brackets after ≈: the same amount, converted by molar mass. Activity calls are given as the source filed them. The rule behind the calls is not given here.

Key:
Human alphaherpesvirus 3 [1] = experiment: Antiviral activity against TK- VZV 07/1 infected HEL cells assessed as reduction in virus plaque formation; type: functional, organism-based; conditions: Human alphaherpesvirus 3, 07/1, HEL
Human respirovirus 3 = experiment: Antiviral activity against Parainfluenza 3 virus in african green monkey Vero cells assessed as reduction of virus-induced cytopathogenicity; type: functional
Procedure, shortened: (§1)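 Confluent cell monolayers (E6SM, HEL, HeLa or Vero, per line) inoculated with 100 CCID50 virus; 1 h adsorption, residual virus removed, then incubated with compound at 400, 200, 100 … µg/ml. Cytopathicity scored once complete in untreated virus controls; MIC = concentration inhibiting virus-induced cytopathicity.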

[2] = tested on: Respiratory syncytial virus; experiment: Antiviral activity against respiratory syncytial virus in human HeLa cells assessed as inhibition of virus-induced cytopathogenicity; type: functional; procedure, shortened: as §1
Human alphaherpesvirus 1 [3] = experiment: Antiviral activity against thymidine kinase deficient and acyclovir resistant HSV1 KOS in human HEL cells assessed as reduction of virus-induced cytopathogenicity; type: functional; conditions: Human alphaherpesvirus 1, KOS; procedure, shortened: as §1
[4] = tested on: Vesicular stomatitis virus; experiment: Antiviral activity against in Vesicular stomatitis virus in human HEL cells assessed as reduction of virus-induced cytopathogenicity; type: functional; procedure, shortened: as §1
[5] = tested on: Vesicular stomatitis virus; experiment: Antiviral activity against vesicular stomatitis virus in human HeLa cells assessed as inhibition of virus-induced cytopathogenicity; type: functional; procedure, shortened: as §1
Human alphaherpesvirus 1 [6] = experiment: Antiviral activity against HSV1 KOS in human E6SM cells assessed as reduction of virus-induced cytopathogenicity; type: functional; conditions: Human alphaherpesvirus 1, KOS; procedure, shortened: as §1
[7] = tested on: Vesicular stomatitis virus; experiment: Antiviral activity against in Vesicular stomatitis virus in human E6SM cells assessed as reduction of virus-induced cytopathogenicity; type: functional; procedure, shortened: as §1
[8] = Cytotoxicity against human HeLa cells; type: cell-based
Procedure, shortened: (§2)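 Uninfected cell cultures exposed to test compounds alongside antiviral assays; minimum cytotoxic concentration (MCC) = concentration causing a microscopically detectable alteration of cell morphology.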

Human betaherpesvirus 5 [9] = experiment: Antiviral activity against human cytomegalovirus AD169 infected HEL cells assessed as reduction in virus plaque formation; type: functional, organism-based; conditions: Human betaherpesvirus 5, AD169, HEL
[10] = Cytotoxicity against human HEL cells assessed as alteration of cell morphology; type: cell-based; procedure, shortened: as §2
Punta Toro virus = experiment: Antiviral activity against Punta Toro virus in african green monkey Vero cells assessed as reduction of virus-induced cytopathogenicity; type: functional; procedure, shortened: as §1
[11] = tested on: Mammalian orthoreovirus 1; experiment: Antiviral activity against Reo virus 1 in african green monkey Vero cells assessed as reduction of virus-induced cytopathogenicity; type: functional; procedure, shortened: as §1
Coxsackievirus B4 [12] = experiment: Antiviral activity against Coxsackie virus B4 in african green monkey Vero cells assessed as reduction of virus-induced cytopathogenicity; type: functional; conditions: Enterovirus B; procedure, shortened: as §1
Coxsackievirus B4 [13] = experiment: Antiviral activity against Coxsackie virus B4 in human HeLa cells assessed as inhibition of virus-induced cytopathogenicity; type: functional; conditions: Enterovirus B; procedure, shortened: as §1
Human betaherpesvirus 5 [14] = experiment: Antiviral activity against human cytomegalovirus Davis infected HEL cells assessed as reduction in virus plaque formation; type: functional, organism-based; conditions: Human betaherpesvirus 5, Davis
Human alphaherpesvirus 1 [15] = experiment: Antiviral activity against thymidine kinase deficient and acyclovir resistant HSV1 KOS in human E6SM cells assessed as reduction of virus-induced cytopathogenicity; type: functional; conditions: Human alphaherpesvirus 1, KOS; procedure, shortened: as §1
[16] = Cytotoxicity against human E6SM cells; type: cell-based; conditions: E6SM cells; procedure, shortened: as §2
Vero = experiment: Cytotoxicity against african green monkey Vero cells; type: cell-based; conditions: chlorocebus sabaeus; procedure, shortened: as §2
[17] = Cytotoxicity against human MT4 cells by MTT assay; type: cell-based
Procedure, shortened: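 Mock-infected MT-4 cells (6 × 10⁵ cells/ml) with serial five-fold compound dilutions in triplicate; MTT reduction read at 540 and 690 nm after 5 days, median OD of three wells; CC50 = concentration reducing OD540 of mock-infected control by 50%.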

Sindbis virus = experiment: Antiviral activity against Sindbis virus in african green monkey Vero cells assessed as reduction of virus-induced cytopathogenicity; type: functional; procedure, shortened: as §1
Human alphaherpesvirus 1 [18] = experiment: Antiviral activity against HSV1 KOS in human HEL cells assessed as reduction of virus-induced cytopathogenicity; type: functional; conditions: Human alphaherpesvirus 1, KOS; procedure, shortened: as §1
Human alphaherpesvirus 3 [19] = experiment: Antiviral activity against TK+ VZV OKA infected HEL cells assessed as reduction in virus plaque formation; type: functional, organism-based; conditions: Human alphaherpesvirus 3, OKA
Human alphaherpesvirus 2 [20] = experiment: Antiviral activity against HSV2 G in human HEL cells assessed as reduction of virus-induced cytopathogenicity; type: functional; conditions: Human alphaherpesvirus 2, G; procedure, shortened: as §1
[21] = Cytotoxicity against human HEL cells assessed as reduction of cell growth; type: cell-based
Procedure, shortened: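 HEL cells; CC50 = compound concentration reducing cell growth by 50%.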

Human alphaherpesvirus 2 [22] = experiment: Antiviral activity against HSV2 G in human E6SM cells assessed as reduction of virus-induced cytopathogenicity; type: functional; conditions: Human alphaherpesvirus 2, G; procedure, shortened: as §1
[23] = tested on: Mycobacterium tuberculosis; experiment: Antitubercular activity against Mycobacterium tuberculosis H37Rv at 6.25 ug/ml by MABA assay; type: functional
[24] = tested on: Human immunodeficiency virus 2; experiment: Antiviral activity against HIV2 ROD in human MT4 cells assessed as protection against virus-induced cytopathogenicity by MTT assay; type: functional, organism-based; design: Activity: concentration or dose not given beside the values; conditions: for IC50: Human immunodeficiency virus 2, ROD, MT4
Procedure, shortened: (§3)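 MT-4 cells at 6 × 10⁵ cells/ml infected with HIV-1 IIIB or HIV-2 ROD at 100–300 CCID50; compounds in serial five-fold dilutions, triplicate mock- and virus-infected wells. MTT viability read at 540 and 690 nm after 5 days, median OD of three wells; EC50 = 50% protection from viral cytopathic effect.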

[25] = tested on: Human immunodeficiency virus 1; experiment: Antiviral activity against HIV1 3B in human MT4 cells assessed as protection against virus-induced cytopathogenicity by MTT assay; type: functional, organism-based; design: Activity: concentration or dose not given beside the values; conditions: for IC50: Human immunodeficiency virus 1, 3B, MT4; procedure, shortened: as §3
[26] = tested on: Mycobacterium tuberculosis; experiment: Antitubercular activity against Mycobacterium tuberculosis H37Rv
Mycolicibacterium aurum = experiment: Antitubercular activity against Mycobacterium aurum A1; type: functional
Mycobacterium avium = experiment: Antitubercular activity against Mycobacterium avium; type: functional

Row | SMILES | EC50 (Human alphaherpesvirus 3 [1]) | MIC (Human respirovirus 3) | MIC [2] | MIC (Human alphaherpesvirus 1 [3]) | MIC [4] | MIC [5] | MIC (Human alphaherpesvirus 1 [6]) | MIC [7] | MCC [8] | EC50 (Human betaherpesvirus 5 [9]) | MCC [10] | MIC (Punta Toro virus) | MIC [11] | MIC (Coxsackievirus B4 [12]) | MIC (Coxsackievirus B4 [13]) | EC50 (Human betaherpesvirus 5 [14]) | MIC (Human alphaherpesvirus 1 [15]) | MCC [16] | Activity (Vero) | CC50 [17] | further results
1 | CCn1c(COc2ccc(N)cc2)n[nH]c1=S | > 100 µg/mL | > 16 µg/mL | > 400 µg/mL | 240 µg/mL (≈ 959 µM) | > 400 µg/mL | > 400 µg/mL | > 400 µg/mL | > 400 µg/mL | ≥ 400 µg/mL | > 100 µg/mL | > 400 µg/mL | > 16 µg/mL | > 16 µg/mL | > 16 µg/mL | > 400 µg/mL | > 100 µg/mL | 240 µg/mL (≈ 959 µM) | > 400 µg/mL | 80 µg/mL | > 125 µg/mL | MIC (Sindbis virus): > 16 µg/mL; MIC (Human alphaherpesvirus 1 [18]): > 400 µg/mL; EC50 (Human alphaherpesvirus 3 [19]): > 100 µg/mL; MIC (Human alphaherpesvirus 2 [20]): 240 µg/mL (≈ 959 µM); CC50 [21]: > 50 µg/mL; MIC (Human alphaherpesvirus 2 [22]): 240 µg/mL (≈ 959 µM); Activity [23]: inactive; Activity [24]: 8%; IC50 [24]: > 125 µg/mL; Activity [25]: 6%; IC50 [25]: > 125 µg/mL
2 | C=CCNC(=S)Nc1ccc(OCc2n[nH]c(=S)n2CC)cc1 | 42 µg/mL (≈ 120 µM) | > 80 µg/mL | > 80 µg/mL | 240 µg/mL (≈ 687 µM) | > 400 µg/mL | > 80 µg/mL | > 400 µg/mL | > 400 µg/mL | 400 µg/mL | 45 µg/mL (≈ 129 µM) | > 400 µg/mL | > 80 µg/mL | > 80 µg/mL | 48 µg/mL (≈ 137 µM) | > 80 µg/mL | 45 µg/mL (≈ 129 µM) | 240 µg/mL (≈ 687 µM) | > 400 µg/mL | 400 µg/mL | 75.9 µg/mL (≈ 217 µM) | MIC (Sindbis virus): 48 µg/mL (≈ 137 µM); MIC (Human alphaherpesvirus 1 [18]): > 400 µg/mL; EC50 (Human alphaherpesvirus 3 [19]): 41 µg/mL (≈ 117 µM); MIC (Human alphaherpesvirus 2 [20]): 240 µg/mL (≈ 687 µM); CC50 [21]: > 50 µg/mL; MIC (Human alphaherpesvirus 2 [22]): 240 µg/mL (≈ 687 µM); inhibition at 6.25 µg/mL [23]: 75%; Activity [24]: 2%; IC50 [24]: > 71.4 µg/mL; Activity [25]: 3%; IC50 [25]: > 72.3 µg/mL
3 | CCNC(=S)Nc1ccc(OCc2n[nH]c(=S)n2C)cc1 | > 100 µg/mL | > 80 µg/mL | > 80 µg/mL | 240 µg/mL (≈ 742 µM) | > 400 µg/mL | > 80 µg/mL | > 400 µg/mL | > 400 µg/mL | 400 µg/mL | > 100 µg/mL | > 400 µg/mL | > 80 µg/mL | > 80 µg/mL | > 80 µg/mL | > 80 µg/mL | > 100 µg/mL | 240 µg/mL (≈ 742 µM) | > 400 µg/mL | 400 µg/mL | ≥ 107 µg/mL | MIC (Sindbis virus): > 80 µg/mL; MIC (Human alphaherpesvirus 1 [18]): > 400 µg/mL; EC50 (Human alphaherpesvirus 3 [19]): > 100 µg/mL; MIC (Human alphaherpesvirus 2 [20]): 240 µg/mL (≈ 742 µM); CC50 [21]: > 50 µg/mL; MIC (Human alphaherpesvirus 2 [22]): 240 µg/mL (≈ 742 µM); Activity [23]: inactive; Activity [24]: 2%; IC50 [24]: > 125 µg/mL; Activity [25]: 1.5%; IC50 [25]: > 107 µg/mL
4 | CNC(=S)Nc1ccc(OCc2n[nH]c(=S)n2C)cc1 | > 100 µg/mL | > 80 µg/mL | > 400 µg/mL | > 400 µg/mL | > 400 µg/mL | > 400 µg/mL | > 400 µg/mL | > 400 µg/mL | > 400 µg/mL | > 100 µg/mL | > 400 µg/mL | > 80 µg/mL | > 80 µg/mL | > 80 µg/mL | > 400 µg/mL | > 100 µg/mL | > 400 µg/mL | > 400 µg/mL | 400 µg/mL | ≥ 112 µg/mL | MIC (Sindbis virus): > 80 µg/mL; MIC (Human alphaherpesvirus 1 [18]): > 400 µg/mL; EC50 (Human alphaherpesvirus 3 [19]): > 100 µg/mL; MIC (Human alphaherpesvirus 2 [20]): 240 µg/mL (≈ 776 µM); CC50 [21]: > 50 µg/mL; MIC (Human alphaherpesvirus 2 [22]): 240 µg/mL (≈ 776 µM); Activity [23]: inactive; Activity [24]: 1%; IC50 [24]: > 125 µg/mL; Activity [25]: 1%; IC50 [25]: > 112 µg/mL
5 | CC(C)CCOc1ccc(NC(=S)Nc2ccc(OCCC(C)C)cc2)cc1 [TIOCARLIDE] | – | – | – | – | – | – | – | – | – | – | – | – | – | – | – | – | – | – | – | – | MIC [26]: 2.5 µg/mL (≈ 6.24 µM); MIC (Mycolicibacterium aurum): 2 µg/mL (≈ 4.99 µM); MIC (Mycobacterium avium): 2 µg/mL (≈ 4.99 µM)
